Measurements gathered from unrelated publications.
Protocols differ between the studies behind these lines.
Observed: cell growth or viability

SMILES | cell line | technique | time | IC50 [µM]
Cc1cc2c(C(N)=O)cccc2n1-c1nc2c(c(NCc3ccccc3)n1)CCCN2 | ARP-1 | – | 72 h | 1.3
O=C(CSc1nc2ccccc2s1)N/N=C/c1ccc(OCC(=O)Nc2cccc(Br)c2)cc1 | Z-138 | MTS | 72 h | > 100
CC(C)c1cccc(C(C)C)c1N=C1C(=O)N(Cc2ccc(Br)cc2)c2ccccc21 | B16 | MTT | 48 h | 34.2
c1ccc(-c2cc(CNc3cccc4cccnc34)on2)cc1 | Z-138 | MTS | 72 h | 35.3
COc1cccc2c1C(=O)c1c(O)c3c(c(O)c1C2=O)C[C@@](O)(C(=O)CO)C[C@@H]3O[C@H]1C[C@H](N)[C@H](O)[C@H](C)O1 | BXPC-3 | – | 96 h | 0.124
FC(F)(F)c1cc(OCc2cc(-c3ccccn3)no2)c2ccccc2n1 | Z-138 | MTS | 72 h | > 100
COc1cc(N=C2C(=O)N(Cc3ccccc3)c3ccccc32)cc(OC)c1 | B16 | MTT | 48 h | 0.57
O=C(CSc1nc2ccccc2s1)N/N=C/c1ccc(OCC(=O)Nc2ccc([N+](=O)[O-])cc2)cc1 | Z-138 | MTS | 72 h | 3.75
FC(F)(F)c1ccc(-c2cc(COc3cc(C(F)(F)F)nc4ccccc34)on2)cc1 | Z-138 | MTS | 72 h | > 100
Cc1nn(-c2ccc(S(=O)(=O)N3CCN(C)CC3)cc2)c2nn3nnnc3nc12 | DLD-1 | MTT | – | 0.08
Cc1cc2c(C(=O)O)cccc2n1-c1nc2c(c(NCc3ccccc3)n1)CCCN2 | ARP-1 | – | 72 h | 0.9
O=C1C(=Nc2ccccc2I)c2ccccc2N1Cc1cccc(Cl)c1 | B16 | MTT | 48 h | 5.86
COc1cc([C@@H]2c3cc4c(cc3[C@@H](O[C@@H]3O[C@@H]5CO[C@@H](C)O[C@H]5[C@H](O)[C@H]3O)[C@H]3COC(=O)[C@H]23)OCO4)cc(OC)c1O | Z-138 | MTS | 72 h | 0.03
CC(C)c1cccc(C(C)C)c1N=C1C(=O)Nc2ccccc21 | B16 | MTT | 48 h | 6.88
CONC(=O)c1cccc2c1cc(C)n2-c1nc2c(c(NCc3ccccc3)n1)CCCN2 | BXPC-3 | – | 72 h | 1.4
O=c1cc(OCc2cc(-c3ccc(Cl)cc3Cl)no2)c2ccccc2o1 | Z-138 | MTS | 72 h | > 100
O=C1Nc2ccccc2C1=Nc1cccc(Cl)c1 | B16 | MTT | 48 h | > 100
c1ccc(-c2cc(CNc3cccc4cccnc34)on2)nc1 | Z-138 | MTS | 72 h | 28.2
Cc1cccc(N=C2C(=O)N(Cc3cccc(Cl)c3)c3ccccc32)c1 | B16 | MTT | 48 h | 6.71
